In the array DNA melting data of Ke et al. (doi:10.1101/2024.01.08.574731):

What was measured:
[1] = folding enthalpy; higher = less favourable; fluorescence melt of hairpins on a sequencing array, two-state fit; conditions: sodium 0.088 M
In short: (§1)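 Melting temperature and folding enthalpy were obtained by bootstrapped two-state fitting. Fits used Cy3 fluorescence of library hairpins with annealed Cy3 and quencher oligos on a sequenced MiSeq flow cell, imaged in 50 mM Na-HEPES pH 8.0, 25 mM NaCl in 2.5 °C steps up to 60 °C and normalised to pre-quench Cy3 and control constructs. Four replicates were combined by inverse-variance weighting, and fitted temperatures were raised by 9.35 °C to match UV melts.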

[2] = melting temperature; fluorescence melt of hairpins on a sequencing array, two-state fit, raised by 9.35 °C to match UV melts; conditions: sodium 0.088 M
In short: as §1

GCCAAGCGAAAGCGTAGC ((.(.((....)).).)) showed a folding enthalpy [1] of -13.3 kcal/mol and a Tm [2] of 47.5 °C.

In the case of GCCAAGCGAAAGCGTCGC ((.(.((....)).).)), the folding enthalpy [1] was -12.9 kcal/mol and the Tm [2] was 45.5 °C.

GCCAAGCGAAAGCTAAGC ((..(((....)))..)) gave a folding enthalpy [1] of -14.4 kcal/mol and a Tm [2] of 37.6 °C.

GCCAAGCGAAAGCTACGC ((..(((....)))..)) gave a folding enthalpy [1] of -11 kcal/mol and a Tm [2] of 34.7 °C.

GCCAAGCGAAAGCTGCGC ((..(((....)))..)) showed a folding enthalpy [1] of -20.8 kcal/mol and a Tm [2] of 51.6 °C.

For GCCAAGCGAAAGCTGTGC ((..(((....)))..)), the folding enthalpy [1] was -17.4 kcal/mol and the Tm [2] was 46.4 °C.

With GCCAAGGGAAACCTCGGC (((.(((....))).))) the folding enthalpy [1] was -29.2 kcal/mol and the Tm [2] was 46 °C.

Work on GCCAAGGGAAACCTTGAC (.(((((....))))).) yielded a folding enthalpy [1] of -20.6 kcal/mol and a Tm [2] of 39.6 °C.

GCCAAGTCGAAAGACGGC (((..(((....)))))) showed a folding enthalpy [1] of -25.6 kcal/mol and a Tm [2] of 52.7 °C.

GCCAATCGAAAGATGGC (((.(((....)))))) showed a folding enthalpy [1] of -35.5 kcal/mol and a Tm [2] of 55.4 °C.

With GCCACACGAAAGTGAGGC (((.(((....))).))) the folding enthalpy [1] was -35.8 kcal/mol and the Tm [2] was 66.2 °C.

GCCACAGCGAAAGCTGGC (((..(((....)))))) gave a folding enthalpy [1] of -12.5 kcal/mol and a Tm [2] of 51.9 °C.

GCCACAGGAAACCATGGC ((((..(....)..)))) showed a folding enthalpy [1] of -22.8 kcal/mol and a Tm [2] of 33.3 °C.

With GCCACAGGAAACTGTAGC ((.((((....)))).)) the folding enthalpy [1] was -24.3 kcal/mol and the Tm [2] was 39.4 °C.

Sequence GCCACAGGAAACTGTGAC (.(((((....))))).) has a folding enthalpy [1] of -15.9 kcal/mol and a Tm [2] of 46 °C.

In the case of GCCACCGAAAGGTAGGC ((((((....))).))), the folding enthalpy [1] was -32.2 kcal/mol and the Tm [2] was 62.7 °C.

Work on GCCACCGAAAGGTCCGGC ((((((....)))..))) yielded a folding enthalpy [1] of -17 kcal/mol and a Tm [2] of 46.8 °C.

Work on GCCACCGGAAACAGCGGC (((.(.(....).).))) yielded a folding enthalpy [1] of -16.9 kcal/mol and a Tm [2] of 32.5 °C.

Sequence GCCACGACGAAAGTCGGC (((..(((....)))))) has a folding enthalpy [1] of -10.2 kcal/mol and a Tm [2] of 44.1 °C.

With GCCACGCGAAAGCCCGGC (((..((....))..))) the folding enthalpy [1] was -18.5 kcal/mol and the Tm [2] was 43.7 °C.

In the case of GCCACGCGAAAGCGACGC ((..(((....)))..)), the folding enthalpy [1] was -11.8 kcal/mol and the Tm [2] was 39.8 °C.

Work on GCCACGCGAAAGCGCCGC ((..(((....)))..)) yielded a folding enthalpy [1] of -8.83 kcal/mol and a Tm [2] of 29.1 °C.

Work on GCCACGCGAAAGCGCTGC ((..(((....)))..)) yielded a folding enthalpy [1] of -11 kcal/mol and a Tm [2] of 37.4 °C.

In the case of GCCACGCGAAAGCTTGGC ((((.((....)).)))), the folding enthalpy [1] was -35.5 kcal/mol and the Tm [2] was 66 °C.

GCCACGGGAAACCGCGGC (((.(((....))).))) showed a folding enthalpy [1] of -44.5 kcal/mol and a Tm [2] of 59.1 °C.

Work on GCCACGTCGAAAGACGGC (((..(((....)))))) yielded a folding enthalpy [1] of -10.8 kcal/mol and a Tm [2] of 49.5 °C.

For GCCACTCGAAAGAGCGGC (((.(((....))).))), the folding enthalpy [1] was -46.9 kcal/mol and the Tm [2] was 61.3 °C.

Sequence GCCACTCGAAAGAGGGC (((.(((....)))))) has a folding enthalpy [1] of -24.3 kcal/mol and a Tm [2] of 54.7 °C.

In the case of GCCACTGGAAACGGTGGC (((((.(....).))))), the folding enthalpy [1] was -50.6 kcal/mol and the Tm [2] was 58.6 °C.

GCCAGAGGAAACTCTAGC ((.((((....)))).)) showed a folding enthalpy [1] of -17.3 kcal/mol and a Tm [2] of 34.1 °C.

In the case of GCCAGCGAAAGCTAGGGC ((((((....)))..))), the folding enthalpy [1] was -31.6 kcal/mol and the Tm [2] was 52.7 °C.

Sequence GCCAGCGGAAACGTTGGC ((((.((....)).)))) has a folding enthalpy [1] of -38.9 kcal/mol and a Tm [2] of 59.4 °C.

With GCCAGCTCGAAAGAGGGC (((..(((....)))))) the folding enthalpy [1] was -24.5 kcal/mol and the Tm [2] was 45 °C.

GCCAGGCGAAAGCCAAGC ((..(((....)))..)) gave a folding enthalpy [1] of -13.3 kcal/mol and a Tm [2] of 44.8 °C.

GCCAGGCGAAAGCCTAGC ((.((((....)))).)) gave a folding enthalpy [1] of -15.7 kcal/mol and a Tm [2] of 51.4 °C.

GCCAGGCGAAAGCCTTGC ((.((((....)))).)) showed a folding enthalpy [1] of -20 kcal/mol and a Tm [2] of 56.9 °C.

GCCAGGCGAAAGCGAGGC (((..((....))..))) showed a folding enthalpy [1] of -21.1 kcal/mol and a Tm [2] of 59.4 °C.

GCCAGGCGAAAGCGTCGC ((.(.((....)).).)) gave a folding enthalpy [1] of -8.31 kcal/mol and a Tm [2] of 40.7 °C.

GCCAGGGCGAAAGCCGGC (((..(((....)))))) gave a folding enthalpy [1] of -17.1 kcal/mol and a Tm [2] of 63.3 °C.

GCCAGTGGAAACACTAGC ((.((((....)))).)) showed a folding enthalpy [1] of -21.9 kcal/mol and a Tm [2] of 39.9 °C.

For GCCATAGAAATATGGC ((((((....)))))), the folding enthalpy [1] was -36.4 kcal/mol and the Tm [2] was 53.5 °C.

Sequence GCCATCCGAAAGGAGGC (((.(((....)))))) has a folding enthalpy [1] of -22.8 kcal/mol and a Tm [2] of 57.6 °C.

Sequence GCCATCCGAAAGGAGGGC (((.(((....))).))) has a folding enthalpy [1] of -44 kcal/mol and a Tm [2] of 67.2 °C.

Work on GCCATCGAAAGATATGGC ((((((....)))..))) yielded a folding enthalpy [1] of -32 kcal/mol and a Tm [2] of 46.6 °C.

GCCATCGAAAGATGAGGC ((((((....)))..))) showed a folding enthalpy [1] of -18.8 kcal/mol and a Tm [2] of 46.3 °C.
